Assay outcomes deposited in PubChem by The Scripps Research Institute Molecular Screening Center.
M5 PAM = human M5 muscarinic receptor positive allosteric modulators, primary screen, CHO-K1 cells, Fluo-8 calcium fluorescence. activation, % at 3 µM. 360,000 compounds, 0.3% hits. AID 624038, 2012. CHO-K1 hM5, ACh EC20 PAM; 0% = ACh EC20, 100% = ACh EC100. Muscarinic acetylcholine receptor M5 (Homo sapiens), P08912;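 active means activation above the run cutoff, the mean activation of all test compounds plus 3 SD, cut at about 18% in these data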
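System: CHO-K1 hM5 cells. Reagent: acetylcholine, EC20 level. Compound dosing: single dose, 3 µM nominal final test concentration. Timing: Post-acetylcholine fluorescence recording 140 s. Detection: Fluo-8 calcium fluorescence. Read-out: % activation, ACh-normalized. Benchmarks: ACh EC20 and EC100 wells. Repeats: singlicate, one well per test compound.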
CHRM5 agonist = human M5 muscarinic receptor agonists, primary screen, CHO-K1 cells, Fluo-8 calcium fluorescence | CHO-K1 hM5 cells; 0% DMSO wells, 100% maximal acetylcholine response | 360,000 compounds, 0.19% hits | activation, % at 3 µM | Muscarinic acetylcholine receptor M5 (Homo sapiens), P08912;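 active means activation above the run's mean over test compounds plus 3 SD, cut at about 23% in these data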;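 further: signal is peak over basal fluorescence ratio across the kinetic read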
CHRM4 antagonist = human M4 muscarinic receptor antagonists, primary screen, CHO cells, Fluo-8 calcium fluorescence | CHO-hM4 cells, ACh EC80 | inhibition, % at 3 µM | 360,000 compounds, 0.73% hits | AID 624125, 2012;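 active means inhibition above its plate's cutoff, the mean inhibition of sample wells plus 3 SD, cut at about 27% in these data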;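 further: 0% = acetylcholine EC80 with DMSO and 100% = DMSO without agonist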
Target sequence (P08173 whole entry, looked up): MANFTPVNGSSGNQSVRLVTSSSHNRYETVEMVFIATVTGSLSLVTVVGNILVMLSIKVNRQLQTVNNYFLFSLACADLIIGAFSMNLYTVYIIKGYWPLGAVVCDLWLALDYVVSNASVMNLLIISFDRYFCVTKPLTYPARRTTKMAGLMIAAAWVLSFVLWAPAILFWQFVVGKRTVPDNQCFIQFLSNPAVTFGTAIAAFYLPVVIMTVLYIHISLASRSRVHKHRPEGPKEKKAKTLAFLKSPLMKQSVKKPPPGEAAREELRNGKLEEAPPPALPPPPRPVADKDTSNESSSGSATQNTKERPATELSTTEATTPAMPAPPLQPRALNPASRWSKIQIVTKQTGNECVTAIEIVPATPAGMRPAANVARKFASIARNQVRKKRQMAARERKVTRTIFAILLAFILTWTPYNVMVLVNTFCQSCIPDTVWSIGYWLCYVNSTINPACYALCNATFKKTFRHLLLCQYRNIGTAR
M4 ag = human M4 muscarinic receptor agonists, primary screen, CHO-K1 cells, Fluo-8 calcium fluorescence. Muscarinic acetylcholine receptor M4 (Homo sapiens), P08173. CHO-K1 hM4/Gqi5; vehicle 0%, full acetylcholine response 100%. activation, % at 3 µM. 360,000 compounds, 0.14% hits. AID 624127, 2012;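 active means activation above the run mean over all test wells plus 3 SD, cut at about 32% in these data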;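 further: peak over basal fluorescence ratio per well then scaled between controls; 0% = DMSO wells and 100% = acetylcholine at EC100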
CHRM5 antagonist = human M5 muscarinic receptor antagonists, primary screen, CHO cells, Fluo-8 calcium fluorescence; Muscarinic acetylcholine receptor M5 (Homo sapiens), P08912; 360,000 compounds, 0.59% hits; inhibition, % at 3 µM; CHO-hM5 cells, ACh EC80;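 active means inhibition above a per-plate cutoff, the mean of that plate's test compounds plus 3 SD, cut at about 27% in these data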;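 further: 0% = acetylcholine EC80 with DMSO and 100% = DMSO without agonist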
CHRM4 PAM = human M4 muscarinic receptor positive allosteric modulators, primary screen, CHO-K1 cells, Fluo-8 calcium fluorescence. Muscarinic acetylcholine receptor M4 (Homo sapiens), P08173. CHO-K1 hM4/Gqi5, ACh EC20; 0% = ACh EC20, 100% = maximal ACh. activation, % at 3 µM. 360,000 compounds, 0.4% hits;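 active means activation above its plate's cutoff, the mean activation of sample wells plus 3 SD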
The depositor's hits bear a star. Shown are actives, neighbours in structure and some others; about 1.8% of the full set was active somewhere.

Nc1ncc(Br)cc1S(=O)(=O)N1CCCCCC1 was read as M5 PAM -15, CHRM5 agonist -8, CHRM4 antagonist -2, M4 ag 1, CHRM5 antagonist 29* and CHRM4 PAM -2.
For CCOC(=O)[C@@H]1CSCCS(=O)(=O)N1Cc1ccccc1Br the results were M5 PAM -8, CHRM5 agonist 1, CHRM4 antagonist -7, M4 ag 1, CHRM5 antagonist -3 and CHRM4 PAM 2.
For CC1Oc2ccccc2N(CC(=O)NC2CC2)C1=O (configuration not stated) the results were M5 PAM -2, CHRM5 agonist -3, CHRM4 antagonist -15, M4 ag 2, CHRM5 antagonist 10 and CHRM4 PAM -3.
`N#Cc1cc(C(=O)c2ccccc2O)cn(-c2nccs2)c1=O` gave M5 PAM -21, CHRM5 agonist 68*, CHRM4 antagonist 36*, M4 ag 71*, CHRM5 antagonist 28* and CHRM4 PAM -16.
CCOC(=O)c1cnc2ccc(Br)cc2c1NCC(C)O (configuration not stated) was read as M5 PAM 4, CHRM5 agonist -2, CHRM4 antagonist -1, M4 ag 0, CHRM5 antagonist -2 and CHRM4 PAM 4.
For COc1cccc(COc2cc3ccccc3nc2C)c1 the results were M5 PAM -16, CHRM5 agonist 3, CHRM4 antagonist 24, M4 ag 9, CHRM5 antagonist 31* and CHRM4 PAM -2.
For Cc1nc2c(OCc3ccc(F)c(F)c3)cccn2c1N(C)C(=O)CCC1CCCC1 the results were M5 PAM -12, CHRM5 agonist -1, CHRM4 antagonist -3, M4 ag 11, CHRM5 antagonist 7 and CHRM4 PAM -12.
`Cc1ccc(C(O)(CCN2CCCCC2)c2ccccc2)cc1` (configuration not stated) gave M5 PAM -21, CHRM5 agonist -8, CHRM4 antagonist 93*, M4 ag 2, CHRM5 antagonist 96* and CHRM4 PAM -17.
`Cc1cccc(C)c1N1CCN(C(c2cc3ccccc3o2)c2nnnn2C(C)(C)C)CC1` (configuration not stated) gave M5 PAM 0, CHRM5 agonist 3, CHRM4 antagonist 26*, M4 ag 5, CHRM5 antagonist 20 and CHRM4 PAM -4.
`O=[N+]([O-])c1cccc(/C=N/Nc2nnc(-c3ccccc3)c(-c3ccccc3)n2)c1` gave M5 PAM -3, CHRM5 agonist -1, CHRM4 antagonist -12, M4 ag 1, CHRM5 antagonist -1 and CHRM4 PAM 34*.
`CCCCn1nnnc1C(c1ccnc2ccccc12)N1CCN(C/C=C/c2ccccc2)CC1` (configuration not stated) gave M5 PAM -22, CHRM5 agonist -8, CHRM4 antagonist 23, M4 ag 1, CHRM5 antagonist 37* and CHRM4 PAM -14.
Cc1nc2ccccc2c(=O)n1NC(=O)c1cccc(Cl)c1 was read as M5 PAM -11, CHRM5 agonist 1, CHRM4 antagonist 28*, M4 ag 15, CHRM5 antagonist 20 and CHRM4 PAM -11.
Screening COc1ccc(N2CCN(S(=O)(=O)c3c(C)nc4sccn4c3=O)CC2)cc1 returned M5 PAM -2, CHRM5 agonist 1, CHRM4 antagonist -18, M4 ag 2, CHRM5 antagonist -1 and CHRM4 PAM 8.
